Shown are actives, neighbours in structure and some others; about 3.7% of the full set was active somewhere.
GAA850 FXN act: increases GAA850 frataxin promoter reporter activity. HEK293 lucGAA850 FXN promoter luciferase reporter, 24 h; percent of 10 µM SAHA response. activation, % at 6 µM. actives 0.56% (n = 360,000). AID 540364;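 active means activation above the average of all compounds screened plus 3 SD, cutoff fixed separately per campaign, cut at about 7.5% in these data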
AHR act: human AHR activation. AID 2796. actives 2.5% (n = 320,000). P35869. activation, % at 5 µM. AHR-responsive luciferase reporter cells, luminescence; in the data active means activation above about 47%
JMJD2C inh: blocks human GASC-1 demethylase activity | Q9H3R0 | GST-JMJD2C(1-420) H3K9me3 demethylation, DELFIA europium | inhibition, % at 2.35 µM | actives 0.069% (n = 330,000);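 active means more than half of a compound's replicate wells show inhibition beyond 50%, single wells judged on their own value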;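 further: signal counts dimethyl H3K9 product captured on neutravidin plate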
Target sequence (Q9H3R0 1-420 limits assumed): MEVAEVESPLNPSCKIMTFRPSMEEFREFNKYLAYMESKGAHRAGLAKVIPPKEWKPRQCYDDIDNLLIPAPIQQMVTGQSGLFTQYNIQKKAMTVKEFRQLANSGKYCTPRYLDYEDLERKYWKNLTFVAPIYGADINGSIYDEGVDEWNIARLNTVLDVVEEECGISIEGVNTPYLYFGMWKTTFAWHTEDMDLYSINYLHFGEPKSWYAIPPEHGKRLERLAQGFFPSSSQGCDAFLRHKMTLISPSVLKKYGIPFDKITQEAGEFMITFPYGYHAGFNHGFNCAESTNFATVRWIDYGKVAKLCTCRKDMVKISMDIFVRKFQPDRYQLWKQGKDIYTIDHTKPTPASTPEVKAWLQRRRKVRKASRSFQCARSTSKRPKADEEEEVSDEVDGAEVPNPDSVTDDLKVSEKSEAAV
SR-BI uptake up: activators of SR-BI mediated HDL lipid uptake; CHO ldlA[mSR-BI] cells, DiI-HDL uptake fluorescence, 3 h; 100 = double the neutral-control signal; activation, % at 12.5 µM; actives 0.096% (n = 320,000);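 active means mean replicate activation of at least 60% and every replicate at or above 60%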
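System: CHO ldlA[mSR-BI] cells / Medium: HEPES-buffered (25 mM, pH 7.4) F12 plus 0.5% BSA / Probe or stimulus: labelled HDL, 10 µg/mL / Doses: single compound concentration, delivered by pin transfer / Schedule: 3 h, 37 °C / Measured by: DiI fluorescence, bottom read / Measure: cell-associated DiI fluorescence as measure of HDL uptake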
SR-BI DiI inh: mouse SR-BI HDL lipid transfer inhibition. ldlA[mSR-BI] CHO cells, DiI-HDL uptake fluorescence, 3 h. actives 0.96% (n = 320,000). AID 488896. inhibition, % at 12.5 µM;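 active means mean replicate inhibition of at least 70% and a set share of replicates each scoring 70 or more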
AHR act cf: confirmation of human aryl hydrocarbon receptor activators. shares compounds with AHR act. human cells, AHR-responsive luciferase reporter, luminescence. activation, % at 9 µM. actives 87% (n = 2,300). AID 2845; in the data active means activation above about 49%;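 further: HepG2 hepatoma cells carrying a DRE-driven firefly luciferase reporter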
PXR counter: counter-screen for AHR activators: human PXR activators. shares compounds with AHR act. cell-based PXR reporter, luciferase luminescence. activation, % at 11.6 µM. actives 88% (n = 2,300). AID 434939; in the data active means activation above about 11%;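 further: human hepatoma DPX-2 cells expressing full-length human PXR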
A number is an active result.

For CCCNC(=O)COC(=O)c1n[nH]c2ccccc12 the results were GAA850 FXN act inactive, AHR act inactive, JMJD2C inh inactive, SR-BI uptake up inactive and SR-BI DiI inh inactive.
Screening Fc1ccc2cnc(-c3cccnc3)cc2c1 returned GAA850 FXN act inactive, AHR act 89, JMJD2C inh inactive, SR-BI uptake up inactive, SR-BI DiI inh inactive, AHR act cf 87 and PXR counter 26.
COC(=O)Cn1c(=NC(=O)C2CC2)sc2c(C)cc(C)cc21 was read as GAA850 FXN act inactive, AHR act inactive, JMJD2C inh inactive, SR-BI uptake up inactive and SR-BI DiI inh inactive.
Screening O=[N+]([O-])c1cccc2ccc(/C=C/c3ccc(F)cc3)nc12 returned GAA850 FXN act inactive, AHR act 186, JMJD2C inh inactive, SR-BI uptake up inactive, SR-BI DiI inh inactive, AHR act cf 229 and PXR counter 19.
COCC(O)CSc1nc(C)[nH]c1[N+](=O)[O-] (stereo not given) was read as GAA850 FXN act inactive, AHR act inactive, JMJD2C inh inactive, SR-BI uptake up inactive and SR-BI DiI inh inactive.
Cc1cccc(Nc2ncnc3ccc(Br)cc23)c1 was read as GAA850 FXN act inactive, AHR act 101, JMJD2C inh inactive, SR-BI uptake up inactive, SR-BI DiI inh inactive, AHR act cf 72 and PXR counter 30.
For O=C(CN1C2=NCCN2c2ccccc21)c1ccc(Br)s1 the results were GAA850 FXN act inactive, AHR act 94, JMJD2C inh inactive, SR-BI uptake up inactive, SR-BI DiI inh inactive, AHR act cf 81 and PXR counter 14.
For Cc1c(C(=O)Nc2ccc(Br)cc2)cnn1C the results were GAA850 FXN act inactive, AHR act 120.2, JMJD2C inh inactive, SR-BI uptake up inactive, SR-BI DiI inh inactive, AHR act cf 135.5 and PXR counter 22.6.
`[O-]/[N+](=C\c1ccncc1)c1ccc(Br)cc1` gave GAA850 FXN act inactive, AHR act 123, JMJD2C inh inactive, SR-BI uptake up inactive, SR-BI DiI inh inactive, AHR act cf 130 and PXR counter 16.
`Cc1cccc(/C=N/NC(=O)c2cc(-c3cccnc3)nc3ccccc23)c1` gave GAA850 FXN act inactive, AHR act inactive, JMJD2C inh inactive, SR-BI uptake up inactive and SR-BI DiI inh inactive.
For CN1C[C@@H]2[C@@H]3C(=O)N(Cc4ccccc4)C(=O)[C@@H]3[C@](C)(C1=O)N2C(=O)c1ccc(Cl)cc1 the results were GAA850 FXN act inactive, AHR act inactive, JMJD2C inh inactive, SR-BI uptake up inactive and SR-BI DiI inh inactive.
Screening CN1C(=O)/C(=C/c2cn(CC(=O)N3CCCCC3)c3ccccc23)NC1=S returned GAA850 FXN act inactive, JMJD2C inh inactive, SR-BI uptake up inactive and SR-BI DiI inh inactive.
`COc1ccc(OC)c(Nc2c3ccccc3nc3ccccc23)c1` gave GAA850 FXN act inactive, AHR act inactive, JMJD2C inh inactive, SR-BI uptake up inactive and SR-BI DiI inh inactive.
Cc1ccc(S(=O)(=O)N/N=C/c2ccc(OCC(=O)NC(C)C)cc2)cc1 was read as GAA850 FXN act inactive, AHR act inactive, JMJD2C inh inactive, SR-BI uptake up inactive and SR-BI DiI inh inactive.
For COc1cccc2[nH]c3c(N4CCCC(C)C4)ncnc3c12 (stereo not given) the results were GAA850 FXN act inactive, AHR act 81, JMJD2C inh inactive, SR-BI uptake up inactive, SR-BI DiI inh inactive, AHR act cf 97 and PXR counter 69.
Cc1cccc(-c2oc3ccccc3c2C#CCCO)c1 was read as GAA850 FXN act inactive, AHR act 97, JMJD2C inh inactive, SR-BI uptake up inactive, SR-BI DiI inh inactive, AHR act cf 68 and PXR counter 24.
For O=C(NCCc1ccccc1)c1c[nH]c2c(F)cccc2c1=O the results were GAA850 FXN act inactive, AHR act 141, JMJD2C inh inactive, SR-BI uptake up inactive, SR-BI DiI inh inactive, AHR act cf 130 and PXR counter 83.
For CCc1ccccc1S(=O)(=O)Cc1ccc(C(=O)N2CCN(c3ccccn3)CC2)o1 the results were GAA850 FXN act inactive, AHR act 84, JMJD2C inh inactive, SR-BI uptake up inactive, SR-BI DiI inh inactive, AHR act cf 65 and PXR counter 107.
Cc1ccc(Nc2nc(N)c([N+](=O)[O-])c(N3CCOCC3)n2)cc1 was read as GAA850 FXN act inactive, AHR act 81, JMJD2C inh inactive, SR-BI uptake up inactive, SR-BI DiI inh inactive, AHR act cf 77 and PXR counter 22.
CCn1c2ccccc2c2cc(NC(=O)c3cccc([N+](=O)[O-])c3)ccc21 was read as GAA850 FXN act inactive, AHR act 85.6, JMJD2C inh inactive, SR-BI uptake up inactive, SR-BI DiI inh 80.3, AHR act cf 88.6 and PXR counter 33.5.
`Cc1cccc(NC(=O)c2ccccc2-c2ccccc2)c1` gave GAA850 FXN act inactive, AHR act inactive, JMJD2C inh inactive, SR-BI uptake up inactive and SR-BI DiI inh inactive.
For CCC(Cc1ccccc1)NS(=O)(=O)c1csc(C(N)=O)c1 (stereo not given) the results were GAA850 FXN act inactive, AHR act inactive, JMJD2C inh inactive, SR-BI uptake up inactive and SR-BI DiI inh inactive.
For COc1cc(/C=C/C(=O)N2C(=O)c3cccc(N)c3C2=O)cc(OC)c1OC the results were GAA850 FXN act inactive, AHR act inactive, JMJD2C inh inactive, SR-BI uptake up inactive and SR-BI DiI inh inactive.
For CCOC(=O)Nc1ccc2c(C)cc(=O)oc2c1 the results were GAA850 FXN act inactive, AHR act inactive, JMJD2C inh inactive, SR-BI uptake up inactive and SR-BI DiI inh inactive.
`CCOc1[nH]n(-c2ccccc2)c(=O)c1C=NCc1ccncc1` gave GAA850 FXN act inactive, AHR act inactive, JMJD2C inh inactive, SR-BI uptake up inactive and SR-BI DiI inh inactive.
Screening CN=c1scc(C)n1/N=C/c1cc(Br)c(O)c(Br)c1 returned GAA850 FXN act inactive, AHR act 117.6, JMJD2C inh inactive, SR-BI uptake up inactive, SR-BI DiI inh inactive, AHR act cf 109.7 and PXR counter 13.8.
O=c1c[n+]([O-])c2ccccc2n1OCc1c(F)cccc1F was read as GAA850 FXN act inactive, AHR act 80, JMJD2C inh inactive, SR-BI uptake up inactive, SR-BI DiI inh inactive, AHR act cf 92 and PXR counter 43.
Screening Cc1cc(C)cc(Cn2c3ccc(NC(=O)NCc4ccccc4)cc3c(=O)n2C)c1 returned GAA850 FXN act inactive.
Screening CCOC(=O)c1sc(Nc2nc3c(OC)cccc3s2)nc1C returned GAA850 FXN act inactive, AHR act 84, JMJD2C inh inactive, SR-BI uptake up inactive, SR-BI DiI inh inactive, AHR act cf 127 and PXR counter 72.
For Cc1cc(NC(=O)c2ccccc2-c2ccccc2)ccc1Br the results were GAA850 FXN act inactive, AHR act 94, JMJD2C inh inactive, SR-BI uptake up inactive, SR-BI DiI inh inactive, AHR act cf 93 and PXR counter 153.

Bioassay records deposited in PubChem by several laboratories.
